From paper PMC4361903 (Blood, 2010)
One block for each molecule: values may come before it. Where no end group is shown, it is not given here. [ ]: non-standard residue; d: D form. pY = N[C@@H](Cc1ccc(OP(=O)(O)O)cc1)C(=O)O

Key:
[1] = molecular target: dually phosphorylated peptide based on the human FcRγ-chain ITAM, biotinylated (human) (UniProt P30273); assay: SPR
Syk (platelet) = Syk (platelet) (UniProt P43405); assay: biotinylated peptide pull-down, Syk blot; conditions: reference: pY7 31-mer peptide; sites T9
Syk N-SH2 domain = Syk N-SH2 domain (Homo sapiens, UniProt P43405); assay: Surface plasmon resonance, binding of Syk N-SH2 to immobilised peptide; conditions: SPR, 25°C, pH 7.4, SH2 domain 0-80μM
[2] = molecular target: tandem SH2 domains of Syk (Homo sapiens, UniProt P43405); assay: Surface plasmon resonance, binding of Syk tandem SH2 to immobilised peptide; conditions: SPR, 25°C, pH 7.4, SH2 domains 0-80μM
Syk C-SH2 domain = Syk C-SH2 domain (Homo sapiens, UniProt P43405); assay: Surface plasmon resonance, binding of Syk C-SH2 to immobilised peptide; conditions: SPR, 25°C, pH 7.4, SH2 domain 0-80μM
[3] = tested on: single C-terminal SH2 domain of Syk; assay: Tryptophan fluorescence titration, Syk C-terminal SH2; format: binding; conditions: same concentration range as tandem SH2 titration; pH 7.5
GPVI = conditions: cross-linking of GPVI; ref [8],[9]; cited from earlier work
[4] = tested on: GPVI and FcRγ-chain with mutated C-terminal ITAM tyrosine; format: cell-based; conditions: 10 μg/ml collagen, 6 hrs, 37°C; three separate experiments
How it was run: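 DT40 chicken B-cells (RPMI, 10% FBS, 1% chicken serum, 50μM β-mercaptoethanol) electroporated (350V, 500μF) with 2μg/ml each of GPVI and Myc-tagged FcRγ construct, 20μg NFAT-luciferase reporter and 2μg pEF6-lacZ. Live cells counted by trypan blue 20 h post-transfection. Luciferase normalised to β-galactosidase (triplicate readings), expressed as % wild-type response. Surface expression checked by anti-Myc flow cytometry.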

CLEC-2 = conditions: cross-linking of CLEC-2; ref [4],[6]; cited from earlier work
[5] = molecular target: Syk tandem SH2 domains (GST fusion protein); assay: other fluorescence titration

dually phosphorylated peptide based on the human FcRγ-chain ITAM, biotinylated (human), sequence (P30273 54-82): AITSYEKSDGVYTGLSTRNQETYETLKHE

Kd [1]: 1.7 µM
Molecule: Syk C-terminal SH2 domain (GST fusion protein) (domain or fragment)

Molecule: CLEC-2 cytoplasmic tail, 1-31 (from UniProt Q9P126) pY7 pT9 31-mer peptide
binding against the reference (Syk (platelet)): same

Molecule: non-phosphorylated CLEC-2 peptide: corresponding nonphosphorylated 13 amino acid peptide (MQDEDGYITLNIK; also: biotin, end not given here)
detectable binding, N-SH2 (Syk N-SH2 domain): No detectable binding | detectable binding, tandem SH2 [2]: No detectable binding | detectable binding, C-SH2 (Syk C-SH2 domain): No detectable binding

Molecule: tyrosine phosphorylated CLEC-2 peptide: phosphorylated peptide based on the first 13 amino acids of the CLEC-2 tail, which includes the conserved MQDEDGYxxL sequence (MQDEDG[pY]ITLNIK; also: biotin, end not given here)
binding to single C-terminal SH2 domain, tryptophan fluorescence [3]: unable to detect binding

Kd [1]: 0.02 µM
Molecule: Syk tandem SH2 domains (GST fusion protein) (domain or fragment)

Molecule: collagen
phosphorylation of FcRγ-chain ITAM tyrosines (GPVI): Src kinase-dependent phosphorylation of two conserved tyrosines | NFAT activation by collagen, C-terminal ITAM tyrosine mutant [4]: abolished

Kd [1]: 19.7 µM
Molecule: Syk N-terminal SH2 domain (GST fusion protein) (domain or fragment)

B1: podoplanin: transmembrane protein podoplanin (protein, UniProt Q86YL7 23-162, looked up)
Podoplanin: ASTGQPEDDTETTGLEGGVAMPGAEDDVVTPGTSEDRYKSGLTTLVATSVNSVTGIRIEDLPTSESTVHAQEQSPSATASNVATSHSTEKVDGDTQTTVEKDGLSTVTLVGIIVGVLLAIGFIGAIIVVVMRKMSGRYSP
platelet aggregation and secretion (CLEC-2): powerful platelet aggregation and secretion

Kd [5]: 5.7 µM
Molecule: MQDEDG[pY]ITLNIK (also: biotinylated, end not given here)
